Assay results pooled from the literature.
Protocols differ between the studies behind these lines.
Cell line: HEK293
Read-out: cell growth or viability

SMILES | technique | tested at | time | endpoint | value
O=C(Nc1ccc(C(F)(F)F)cc1)c1cccc(C(F)(F)F)c1 | resazurin | – | 48 h | CC50 | 9.25 µM
COc1ccccc1C(=O)/C=C/c1cn(Cc2cn(-c3ccnc4cc(Cl)ccc34)nn2)c2ccccc12 | MTT | 100 µM | 24 h | viability | > 90%
CCCc1cc(=O)oc2cc(OCc3cc(=O)c(O)co3)ccc12 | CCK-8 | 36 µM | 24 h | viability | 94%
O=C(Nc1cccc([N+](=O)[O-])c1)c1ccccc1 | resazurin | – | 48 h | CC50 | > 20 µM
Cn1cc2c3c1C(=O)C(NCCc1ccc(O)cc1)=CC3=NCC2 | MTT | – | 72 h | CC50 | 2.5 µM
Cc1ccc(Cn2cc(C(=O)NN)c(=O)c3cc(Oc4ccccc4)ccc32)cc1 | resazurin | – | 48 h | CC50 | > 20 µM
O=C(Nc1ccc([N+](=O)[O-])cc1)c1ccc(F)cc1 | resazurin | – | 48 h | CC50 | > 20 µM
O=C1C(NCCc2c[nH]c3ccccc23)=CC2=NCCc3c[nH]c1c32 | MTT | – | 72 h | CC50 | 3.1 µM
Cc1ccc(Cn2cc(C(=O)N/N=C/c3ccc([N+](=O)[O-])s3)c(=O)c3cc(Cl)c(Cl)cc32)cc1 | resazurin | – | 48 h | CC50 | > 20 µM
O=C1c2[nH]cc3c2C(=NCC3)c2c(-c3ccc(O)cc3)c[nH]c21 | MTT | – | 72 h | CC50 | 0.2 µM
O=C(N/N=C/c1ccc([N+](=O)[O-])o1)c1cn(Cc2ccccc2)c2ccccc2c1=O | resazurin | – | 48 h | CC50 | > 20 µM
COC(CNC1=CC2=NCCc3c[nH]c(c32)C1=O)c1c[nH]c2ccccc12 (stereo not drawn) | MTT | – | 72 h | CC50 | 4 µM
Cc1ccc(Cn2cc(C(=O)N/N=C/c3ccc([N+](=O)[O-])o3)c(=O)c3cc([N+](=O)[O-])ccc32)cc1 | resazurin | – | 48 h | CC50 | > 20 µM
O=C(Nc1cccc([N+](=O)[O-])c1)c1cccc(C(F)(F)F)c1 | resazurin | – | 48 h | CC50 | > 20 µM
NC1=CC2=NCCc3c[nH]c(c32)C1=O | MTT | – | 72 h | CC50 | 0.1 µM
